Experimental data taken from PMC4824005 (Nature structural & molecular biology, 2015).

System: Shc1 phosphorylated at Tyr239 and Tyr240 in MCF10A cells
Experiment: Immunoblot of dual Shc1 phosphorylation in MCF10A cells
Assay type: cell-based
Conditions: 1ng/mL EGF, 3 min
Method in brief: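 MCF10A cells (STR-authenticated, mycoplasma-free) were kept in HuMEC medium and held 16 h in growth-factor-free medium before pretreatment with test compound and EGF stimulation. Cells were lysed in RIPA buffer containing protease and phosphatase inhibitors. Lysates were separated by SDS-PAGE, transferred to nitrocellulose and immunoblotted with phospho-Shc and total Shc antibodies.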

B1: EGF: EGF, used at 1ng/mL to stimulate MCF10A cells (protein, UniProt P01133 23-1207, looked up)
Pro-epidermal growth factor: PQHWSCPEGTLAGNGNSTCVGPAPFLIFSHGNSIFRIDTEGTNYEQLVVDAGVSVIMDFHYNEKRIYWVDLERQLLQRVFLNGSRQERVCNIEKNVSGMAINWINEEVIWSNQQEGIITVTDMKGNNSHILLSALKYPANVAVDPVERFIFWSSEVAGSLYRADLDGVGVKALLETSEKITAVSLDVLDKRLFWIQYNREGSNSLICSCDYDGGSVHISKHPTQHNLFAMSLFGDRIFYSTWKMKTIWIANKHTGKDMVRINLHSSFVPLGELKVVHPLAQPKAEDDTWEPEQKLCKLRKGNCSSTVCGQDLQSHLCMCAEGYALSRDRKYCEDVNECAFWNHGCTLGCKNTPGSYYCTCPVGFVLLPDGKRCHQLVSCPRNVSECSHDCVLTSEGPLCFCPEGSVLERDGKTCSGCSSPDNGGCSQLCVPLSPVSWECDCFPGYDLQLDEKSCAASGPQPFLLFANSQDIRHMHFDGTDYGTLLSQQMGMVYALDHDPVENKIYFAHTALKWIERANMDGSQRERLIEEGVDVPEGLAVDWIGRRFYWTDRGKSLIGRSDLNGKRSKIITKENISQPRGIAVHPMAKRLFWTDTGINPRIESSSLQGLGRLVIASSDLIWPSGITIDFLTDKLYWCDAKQSVIEMANLDGSKRRRLTQNDVGHPFAVAVFEDYVWFSDWAMPSVMRVNKRTGKDRVRLQGSMLKPSSLVVVHPLAKPGADPCLYQNGGCEHICKKRLGTAWCSCREGFMKASDGKTCLALDGHQLLAGGEVDLKNQVTPLDILSKTRVSEDNITESQHMLVAEIMVSDQDDCAPVGCSMYARCISEGEDATCQCLKGFAGDGKLCSDIDECEMGVPVCPPASSKCINTEGGYVCRCSEGYQGDGIHCLDIDECQLGEHSCGENASCTNTEGGYTCMCAGRLSEPGLICPDSTPPPHLREDDHHYSVRNSDSECPLSHDGYCLHDGVCMYIEALDKYACNCVVGYIGERCQYRDLKWWELRHAGHGQQQKVIVVAVCVVVLVMLLLLSLWGAHYYRTQKLLSKNPKNPYEESSRDVRSRRPADTEDGMSSCPQPWFVVIKEHQDLKNGGQPVAGEDGQAADGSMQPTSWRQEPQLCGMGTEQGCWIPVSSDKGSCPQVMERSFHMPSYGTQTLEGGVEKPHSLLSANPLWQQRALDPPHQMELTQ
modifications: Pro-epidermal growth factor
EGF-stimulated phosphorylation of Shc1 at both Tyr239 and Tyr240: significant phosphorylation of both Tyr239 and Tyr240 was detected
